We go through 19 compounds from ChEMBL document CHEMBL1909609, “Synthesis of purine modified 2'-C-methyl nucleosides as potential anti-HCV agents” (Bioorg Med Chem Lett, 2011).

Activity calls are given as the source filed them. No cut-off for these calls is given here. A value given as a limit tells only on which side of the number the result lay.

Data set [1] deals with Hepatitis C virus. In words: Antiviral activity against HCV infected in human HuH7 cells assessed as inhibition of viral replication at 10 uM by RT-PCR analysis. The class given is functional, Hepacivirus hominis. The conditions noted are these: Huh-7. The method in brief: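 Huh7 cells carrying a subgenomic HCV replicon, with compounds tested at 10 μM. HCV RNA and ribosomal RNA were extracted and amplified together, so cytotoxicity was read at the same time as replicon inhibition.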

The subject of another data set is Huh-7. Nature of the data set: Cytotoxicity against human HuH7 cells assessed as rRNA level at 10 uM. It counts as cell-based. The conditions noted are these: huh-7, 10 µM. The method in brief: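 Huh7 cells carrying a subgenomic HCV replicon were given compound at 10 μM. Cytotoxicity was measured alongside anti-HCV activity by extracting and amplifying ribosomal RNA together with HCV RNA.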

For data set [2], the system named is Human immunodeficiency virus 1. Nature of the data set: Antiviral activity against HIV1 LAI infected in human peripheral blood mononuclear cells assessed as inhibition of viral replication after 5 days by quantitative RT-PCR analysis. The class given is functional, organism-based. The conditions noted are these: Human immunodeficiency virus 1, LAI, 120 h. The gist of the method:
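Primary human PBM cells were infected with HIV-1 LAI, and AZT was run as the positive standard.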

Data set [3] is described as follows: Cytotoxicity against human PBMC after 5 days. The class given is cell-based.
For a further data set, the system named is CCRF-CEM. Nature of the data set: (§1) Cytotoxicity against human CEM after 5 days. The class given is cell-based. The settings on record: ccrf-cem, 120 h.
The nature of data set [4]: Cytotoxicity against african green monkey Vero after 5 days. The conditions noted are these: chlorocebus sabaeus, Vero cells. It counts as cell-based.
Data set [5] can be described thus: Chemical stability of the compound in phosphate buffer at pH 7.4 assessed as formation of complex mixture product after 3 days. It counts as physicochemical. The conditions noted are these: pH 7.4, 72 h.
The test system of data set [6] is Hepatitis C virus. Nature of the data set: Antiviral activity against HCV infected in human HuH7 cells assessed as inhibition of viral replication by RT-PCR analysis. It counts as functional, organism-based, Hepacivirus hominis. The settings on record: Huh-7. The gist of the method:
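Subgenomic HCV replicon system in Huh7 cells. HCV RNA and ribosomal RNA were both extracted and amplified, with the rRNA signal giving cytotoxicity at the same time as antiviral activity.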

The nature of data set [7]: as §1. The class given is cell-based, CCRF-CEM. The conditions noted are these: CEM cells (CCRF-CEM).
Data set [8] addresses T1, Adenosine deaminase (Homo sapiens) (UniProt P00813).
T1 sequence (whole entry): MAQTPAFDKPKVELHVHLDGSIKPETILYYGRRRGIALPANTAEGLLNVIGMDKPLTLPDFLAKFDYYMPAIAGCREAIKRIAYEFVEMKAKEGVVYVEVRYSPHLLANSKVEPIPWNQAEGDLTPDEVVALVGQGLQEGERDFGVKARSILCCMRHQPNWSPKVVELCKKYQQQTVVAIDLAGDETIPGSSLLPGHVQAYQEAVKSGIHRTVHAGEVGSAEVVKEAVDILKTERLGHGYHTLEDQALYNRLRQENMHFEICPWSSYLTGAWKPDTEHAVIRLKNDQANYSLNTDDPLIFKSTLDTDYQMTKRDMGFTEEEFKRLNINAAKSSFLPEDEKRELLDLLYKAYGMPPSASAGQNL
Nature of the data set: Activity at adenosine deaminase assessed as nitrogen to oxygen transformation.

The target of data set [9] is T1, Adenosine deaminase (Homo sapiens). Nature of the data set: Activity at adenosine deaminase. The method in brief:
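ADA inhibition assay: 140 μM adenosine (final) with 0.01 units adenosine deaminase in 50 mM potassium phosphate, pH 7.4; compounds at 10 μM. Absorbance at 265 nm followed over four minutes. Inhibition judged from the change in slope relative to no-compound control, with a slope nearing zero indicating inhibition.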

As a reminder, the inhibition is the percentage by which the read-out fell short of the control. One may read the EC50 as the concentration giving half of the maximal effect. The EC90 is the concentration needed for an effect of 90%. By CC50 is commonly meant the concentration giving 50% cytotoxicity. As for `C[C@@]1(OC(=O)c2ccccc2)[C@H](OC(=O)c2ccccc2)[C@@H](COC(=O)c2ccccc2)O[C@H]1n1cnc2c(Cl)nc(NO)nc21`, the inhibition at 10 µM in the data set on Hepatitis C virus [1] worked out at 100%. Further, in the data set with Huh-7, the Activity was determined as 100%. The EC50 in data set [2] was 17 µM. Further, the EC90 in [2] is 65 µM. Moreover, the CC50 at 120 h in data set [3] was 43 µM; in data set [4], above 100 µM. In the data set with CCRF-CEM, the CC50 amounted to 7.3 µM.

Turning to `C[C@@]1(O)[C@H](O)[C@@H](CO)O[C@H]1n1cnc2c(N)nc(NN)nc21`, the inhibition at 10 µM in the data set with Hepatitis C virus [1] was found to be 85%. Further, in the data set with Huh-7, the Activity amounted to 7%. Besides, in [5], the Stability entry is “Unstable”. Moreover, the EC50 was above 100 µM in data set [2] and 6 µM in the data set with Hepatitis C virus [6]. In [2], the EC90 was above 100 µM. The CC50 at 120 h in data set [3], in data set [7] and in [4] was above 100 µM each time.

For `C[C@@]1(O)[C@H](O)[C@@H](CO)O[C@H]1n1cnc(C(=O)NN)c1/C(N)=N/N`, the inhibition at 10 µM in the data set on Hepatitis C virus [1] amounted to 0%. The Activity with Huh-7 was 9%. The EC50 in data set [2] was above 100 µM. Further, the EC90 in data set [2] was above 100 µM. In addition, the CC50 at 120 h in data set [3], in data set [7] and in data set [4] was above 100 µM throughout.

With `CCOC(=O)[C@H](C)NP(=O)(OC[C@H]1O[C@@H](n2cnc3c(C)nc(N)nc32)[C@](C)(O)[C@@H]1O)Oc1ccccc1` (some centres undefined), the inhibition at 10 µM in the data set on Hepatitis C virus [1] was 0%. In addition, in the data set on Huh-7, the Activity is 0%. In addition, the EC50 in data set [2] came out at 68 µM. The EC90 in data set [2] was above 100 µM. For the same compound, the CC50 at 120 h in data set [3], in data set [7] and in data set [4] was above 100 µM throughout.

`C[C@@]1(O)[C@H](O)[C@@H](CO)O[C@H]1n1cnc2c(=N)n(N)[nH]c(=O)c21`: the inhibition at 10 µM in the data set on Hepatitis C virus [1] was 0%. Also, the Activity in the data set with Huh-7 is given as 0%. For the same compound, in data set [2], the EC50 is above 100 µM. The EC90 in data set [2] is above 100 µM. In addition, the CC50 at 120 h in data set [3], in data set [7] and in data set [4] was above 100 µM in each case.

In the case of `CCOP(=O)(O)c1nc(N)nc2c1ncn2[C@@H]1O[C@H](CO)[C@@H](O)[C@@]1(C)O`, the inhibition at 10 µM with Hepatitis C virus [1] turned out to be 19%. Moreover, the Activity with Huh-7 was 15%. The outcome in data set [8] was inactive. The EC50 in [2] was above 100 µM. The EC90 in data set [2] was above 100 µM. In addition, the CC50 at 120 h in data set [3], in data set [7] and in data set [4] was above 100 µM each time.

With `C[C@@]1(O)[C@H](O)[C@@H](CO)O[C@H]1n1cnc2c(N)n[nH]c(=O)c21`, in the data set on Hepatitis C virus [1], the inhibition at 10 µM was 0%. Moreover, the Activity in the data set with Huh-7 was determined as 0%. Moreover, the result in data set [8] was inactive. The EC50 in [2] was above 100 µM. In addition, the EC90 in data set [2] was above 100 µM. Also, the CC50 at 120 h in data set [3], in data set [7] and in [4] was above 100 µM in each case.

Regarding `C[C@@]1(O)[C@H](O)[C@@H](CO)O[C@H]1n1cnc2c(N)nc(N=[N+]=[N-])nc21`, in the data set with Hepatitis C virus [1], the inhibition at 10 µM came out at 5.2%. Moreover, in the data set on Huh-7, the Activity is on record as 0%. Further, in data set [2], the EC50 was above 100 µM. In data set [2], the EC90 was above 100 µM. The CC50 at 120 h in [3], in [7] and in data set [4] was above 100 µM each time.

For the compound `C[C@@]1(O)[C@H](O)[C@@H](CO)O[C@H]1n1cnc2c(N)nc(Cl)nc21`, the inhibition at 10 µM with Hepatitis C virus [1] came to 0%. Also, the Activity in the data set on Huh-7 stood at 5.8%. Moreover, in data set [2], the 50% effective concentration (EC50) is above 100 µM. The EC90 in data set [2] was above 100 µM. The CC50 at 120 h in [3], in [7] and in data set [4] was above 100 µM each time.

As to `Cc1nc2c3ncn([C@@H]4O[C@H](CO)[C@@H](O)[C@@]4(C)O)c3nc(N)n2n1`, in the data set on Hepatitis C virus [1], the inhibition at 10 µM is 0%. The Activity with Huh-7 was determined as 0%. Moreover, the EC50 in [2] is above 100 µM. In data set [2], the EC90 is above 100 µM. Also, the CC50 at 120 h in data set [3], in data set [7] and in data set [4] was above 100 µM in each case.

With `C[C@@]1(O)[C@H](O)[C@@H](CO)O[C@H]1n1cnc2c(=O)[nH]nc(N)c21`, the inhibition at 10 µM in the data set with Hepatitis C virus [1] stood at 0%. The Activity in the data set on Huh-7 is recorded as 0%. In addition, the EC50 in data set [2] was above 100 µM. For the same compound, the EC90 in data set [2] is above 100 µM. Further, the CC50 at 120 h in [3], in [7] and in data set [4] was above 100 µM each time.

Turning to `C[C@@]1(OC(=O)c2ccccc2)[C@H](OC(=O)c2ccccc2)[C@@H](COC(=O)c2ccccc2)O[C@H]1n1cnc2c(N)nc(NO)nc21`, in the data set on Hepatitis C virus [1], the inhibition at 10 µM came out at 66%. Besides, the Activity with Huh-7 was 76%. The EC50 in [2] turned out to be 8.7 µM. In data set [2], the EC90 was 42 µM. For the same compound, the results for the CC50 at 120 h in [3], in data set [7] and in data set [4] were above 100 µM, 27 µM and 42 µM, respectively.

For the compound `C[C@@]1(O)[C@H](O)[C@@H](CO)O[C@H]1n1cnc2c(N)nc(-n3ccnn3)nc21`, the inhibition at 10 µM with Hepatitis C virus [1] was 0%. Also, the Activity in the data set on Huh-7 is recorded as 0%. The outcome in data set [8] was inactive. In addition, in [2], the EC50 is above 100 µM. In addition, in data set [2], the EC90 was above 100 µM. Further, the CC50 at 120 h in data set [3], in data set [7] and in [4] was above 100 µM each time. Also, in data set [9], the outcome was Active.

Turning to `C[C@@]1(O)[C@H](O)[C@@H](CO)O[C@H]1n1cnc2c(N)nc(-n3cc([Si](C)(C)C)nn3)nc21`, in the data set on Hepatitis C virus [1], the inhibition at 10 µM is 0%. Also, in the data set with Huh-7, the Activity is reported as 0%. The EC50 in [2] was above 100 µM. The EC90 in data set [2] was above 100 µM. Besides, the CC50 at 120 h in data set [3], in data set [7] and in [4] was above 100 µM throughout.

As for `Cc1nc(N)nc2c1ncn2[C@@H]1O[C@H](CO)[C@@H](O)[C@@]1(C)O`, in the data set with Hepatitis C virus [1], the inhibition at 10 µM was found to be 0%. Moreover, in the data set with Huh-7, the Activity is on record as 0%. Also, the EC50 in [2] worked out at 70 µM. Moreover, the EC90 in data set [2] is above 100 µM. Also, the CC50 at 120 h is above 100 µM in data set [3], 13 µM in [7] and above 100 µM in data set [4].

Consider `C[C@@]1(O)[C@H](O)[C@@H](CO)O[C@H]1n1cnc2c1nc(N)n1nc(-c3ccco3)nc21`, for which the inhibition at 10 µM in the data set with Hepatitis C virus [1] is 0%. Also, in the data set on Huh-7, the Activity turned out to be 0%. Moreover, in data set [2], the EC50 is above 100 µM. In addition, the EC90 in data set [2] was above 100 µM. Moreover, the CC50 at 120 h in [3], in data set [7] and in data set [4] was above 100 µM in each case.

As to `COc1nc(Cl)nc2c1ncn2[C@@H]1O[C@H](CO)[C@@H](O)[C@@]1(C)O`, the inhibition at 10 µM with Hepatitis C virus [1] stood at 14%. Moreover, in the data set on Huh-7, the Activity was determined as 9.8%. Further, the EC50 in [2] is above 100 µM. In addition, in [2], the EC90 was above 100 µM. For the same compound, the CC50 at 120 h in data set [3], in data set [7] and in [4] was above 100 µM throughout.

Regarding `CCOC(=O)[C@H](C)NP(=O)(OC[C@H]1O[C@@H](n2cnc3c(N)nc(NN)nc32)[C@](C)(O)[C@@H]1O)Oc1ccccc1` (some centres undefined), the EC50 in the data set on Hepatitis C virus [6] was found to be 0.9 µM.

`CCOP(=O)(OCC)c1nc(N)nc2c1ncn2[C@@H]1O[C@H](CO)[C@@H](O)[C@@]1(C)O`: in the data set with Hepatitis C virus [1], the inhibition at 10 µM came to 19%. Besides, the Activity in the data set with Huh-7 came to 15%. In data set [8], the result was inactive. Also, the EC50 in [2] is above 100 µM. For the same compound, the EC90 in [2] is above 100 µM. In addition, the CC50 at 120 h in data set [3], in data set [7] and in [4] was above 100 µM in each case.
